Experimental data gathered from unrelated publications.
Lines come from different studies, so protocols differ.
Read-out: metabolic stability
Medium: liver microsomes

`Cc1ncsc1-c1ccc(CNC(=O)[C@@H]2C[C@@H](O)CN2C(=O)[C@@H](NC(=O)CCCCCCCCCCNC(=O)O[C@H]2C[C@@H](C)C=C3C=C[C@H](C)[C@H](CC[C@@H]4C[C@@H](O)CC(=O)O4)[C@H]32)C(C)(C)C)cc1` gave a compound remaining of 8.23% (mouse; 1 µM; 15 min; pH 7.4).
`CCCn1nc(C(=O)N2CCCCC2)c2c1CCC(NCCN1CCCCC1)C2` (centres unmarked) gave a compound remaining of 54% (mouse; 10 µM; 1 h).
For `N#Cc1ccc(C[C@@H](NC(=O)Nc2ccc([N+](=O)[O-])cc2)C(=O)NCC2(c3ccccc3)CC2)cc1`, the compound remaining was > 20% (rat; 10 µM; 30 min; pH 7.4).
With `CCCn1nc(C(=O)N(C)C)c2c1CCC(NCc1ccc(F)cc1)C2` (centres unmarked) the compound remaining was < 25% (mouse; 10 µM; 1 h).
The compound remaining of `[O-][S+](CCN1CCCN(CC(O)Cc2ccccc2)CC1)C(c1ccc(F)cc1)c1ccc(F)cc1` (centres unmarked) is reported as 0% (rat; 10 µM; 1 h; pH 7.4).
For `CCCn1nc(C(=O)N2CCCCC2)c2c1CCC(NCc1ccc(N3CCCCC3)cc1)C2` (centres unmarked), the compound remaining was 47% (mouse; 10 µM; 1 h).
For `Cc1ccc2c(c1)nc(CCc1cccc3cccnc13)n2-c1ccccc1`, the compound remaining was 0.05% (rat; 1.5 µM; 45 min).
`N#Cc1ccc(C[C@@H](NC(=O)Nc2ccc(F)cc2)C(=O)NCC2(c3ccc(OC(F)(F)F)cc3)CC2)cc1` gave a compound remaining of > 80% (rat; 10 µM; 30 min; pH 7.4).
The compound remaining of `CC[C@H](C)C(=O)O[C@H]1C[C@@H](C)C=C2C=C[C@H](C)[C@H](CC[C@@H]3C[C@@H](O)CC(=O)O3)[C@H]21` is reported as 0.85% (mouse; 1 µM; 5 min; pH 7.4).
`CS(=O)(=O)c1ccc(-c2cnc(N)c(-c3ccc(C(F)(F)F)nc3)c2)cc1` has a compound remaining of 97% (male rat; 1 µM; 30 min).
For `Cc1ccc2c(c1)nc(/C=C/c1cccc3cccnc13)n2-c1ccccc1`, the compound remaining was 75.4% (rat; 1.5 µM; 5 min).
